Compound activity deposited in PubChem by several laboratories.
A selection: hits, their analogues and other compounds. The true share with any hit is near 1.8%.
Autophagy mod = autophagy modulators in MEF cells, primary screen, imaging, high-content, MEF GFP-LC3 | calls only at 10 µM (by protocol) | MEF GFP-LC3 puncta imaging; test concentration mostly 10 µM | 0.98% of 190,000 active;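 active = percentage of spot-positive cells more than 3 SD above its plate mean, without a fluorescence outlier flag or 80% toxicity; inconclusive = no clear call, values can overlap the other calls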;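 also: spot-positive cell cutoff set from DMSO-treated cells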
HSV augment = enhancers of HSV replication in host cells, fold increase, host cell viability; 0.005% of 220,000 active; HSV replication augmentation in cells; maximum fold increase; in the data active = maximum fold increase above about 1.5; inconclusive = no clear call, values can overlap the other calls; tested in PC3 cells
TNF necrop inh = inhibitors of TNF-alpha triggered necroptosis, primary screen, cell-based, Jurkat FADD-/-, single concentration. 0.068% of 220,000 active. AID 463075, 2010. Jurkat FADD-/- TNF necroptosis rescue, ATP luminescence, 24 h; 0 = TNF only, 100 = no-TNF cells. activation (protection from cell death), % at 10 µM;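 active = activation, meaning protection from cell death, of at least 50% relative to plate controls; inactive = activation below 50%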;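 also: necroptosis triggered by 40 ng/mL TNF-alpha added together with compound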
Furin inh = human furin inhibitors, primary screen, biochemical, fluorescence intensity; P09958; purified furin, fluorogenic substrate cleavage; inhibition, % at 20 µM or 30 µM; 0.061% of 220,000 active; in the data active = inhibition above about 25%
Target sequence (P09958 108-714 limits assumed): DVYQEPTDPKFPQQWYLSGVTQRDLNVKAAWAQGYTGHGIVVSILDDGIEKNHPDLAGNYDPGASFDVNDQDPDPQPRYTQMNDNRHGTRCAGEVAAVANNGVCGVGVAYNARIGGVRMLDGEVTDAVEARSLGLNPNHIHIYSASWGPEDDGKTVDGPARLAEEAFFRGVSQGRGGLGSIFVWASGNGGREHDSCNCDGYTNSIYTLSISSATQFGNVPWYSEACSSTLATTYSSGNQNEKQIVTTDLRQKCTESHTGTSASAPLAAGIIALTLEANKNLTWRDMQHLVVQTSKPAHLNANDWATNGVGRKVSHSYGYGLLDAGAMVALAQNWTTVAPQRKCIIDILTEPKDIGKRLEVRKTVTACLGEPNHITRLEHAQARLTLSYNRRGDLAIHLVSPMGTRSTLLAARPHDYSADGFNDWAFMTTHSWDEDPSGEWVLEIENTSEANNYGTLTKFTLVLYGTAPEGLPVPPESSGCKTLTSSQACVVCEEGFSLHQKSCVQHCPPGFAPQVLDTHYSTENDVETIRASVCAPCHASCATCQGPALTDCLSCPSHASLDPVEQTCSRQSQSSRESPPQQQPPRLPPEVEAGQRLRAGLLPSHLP
L929 necroptosis = inhibitors of zVAD-triggered necroptosis, primary screen, L929 cells | viability rescue, % at 10 µM | 0.38% of 220,000 active | L929 zVAD necroptosis rescue, ATP luminescence, 24 h; with zVAD 60 µM;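 active = activation, scaled between plate controls, above about 75%, limit read from the data; inactive = activation under that limit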;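 also: 0% = zVAD with DMSO and 100% = DMSO alone without zVAD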
Dynein cargo inh = inhibitors of GR-EGFP nuclear translocation, primary screen, dynein cargo transport inhibitor project, imaging, high-content, 3617.4 mouse cells | test concentration mostly 20 µM; stimulated with dexamethasone, 1 µM; active compounds read low | AID 1381, 2008 | 0.47% of 220,000 active | z-score, hits read low;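 active = plate z-score of nuclear minus cytoplasmic receptor signal below a set negative limit, without overly bright fluorescence or cell loss, cut at about -3.5 in these data, passing the limit was not always enough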;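 also: z-score of nuclear minus cytoplasmic ring GR-EGFP intensity difference per well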
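Medium: Induction medium lacking tetracycline, stripped serum | Probe or stimulus: 1.0 µM final dexamethasone stimulus | Schedule: 48 h induction, then 1 h compound, then 30 min agonist, 37 °C | Signal: Automated 10x imaging of fixed Hoechst-stained cells | Evaluation: Per-cell GR-EGFP intensity, nucleus versus surrounding cytoplasmic ring, well-averaged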
Dynein inh conf = dynein cargo transport inhibitors, GR-EGFP translocation, confirmation, imaging, high-content imaging, GR-EGFP cells | AID 463116, 2010 | calls only at 20 µM | 3617.4 GR-EGFP nuclear translocation imaging, dexamethasone-induced | 69% of 1,000 active | shares compounds with Dynein cargo inh;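 active = inhibition of receptor movement into the nucleus at or above a set limit in both runs, with normal cell brightness and cell count; inconclusive = limit reached in only one run, brightness and count normal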;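 also: dexamethasone at 1 µM final in well for 30 min; nuclear minus cytoplasmic GR-EGFP mean intensity difference in channel 2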
* marks the source's active call; other numbers are inactive results; i = inactive; ? = inconclusive; / = no result shown; + = active, no number.

SMILES | Autophagy mod | HSV augment | TNF necrop inh | Furin inh | L929 necroptosis | Dynein cargo inh | Dynein inh conf
Clc1nc(-c2cccnc2)nc2scc(-c3ccccc3)c12 | i | i | -4 | -16 | 2 | -1.9 | /
CC(C)Cc1nc2oc3c(Cl)ncnc3c2c2c1CCCC2 | / | i | -19 | -8 | -1 | -5.7* | +
COc1ccc(-n2ncc(Cl)c(Cl)c2=O)cc1 | i | i | -15 | -25 | 43 | -6.8* | +
CC(=O)Oc1ccc(OC(C)=O)c(SCCCCCCl)c1 | i | i | -13 | -15 | -1 | -4.6* | +
COc1ccccc1C(=O)/C=C/c1ccc(N2CCCCC2)c([N+](=O)[O-])c1 | i | i | -5 | 0 | -1 | -5.4* | +
COc1ccc(-c2csc3nc(-c4cccnc4)nc(Cl)c23)cc1OC | i | i | -5 | 4 | 1 | -4.4* | +
CCN(CC)S(=O)(=O)c1ccc2oc(C(=O)Nc3ccc(OC)cc3OC)c(C)c2c1 | i | i | -2 | -2 | -1 | 0.57 | /
CCCc1ccc(/C=C2\C(=O)c3ccccc3C(O)=C2C(=O)OCC)cc1 | i | ? | -25 | -11 | 0 | -3.5* | ?
Cc1ccccc1CNc1ccc(C(CC(N)=O)NC(=O)c2ccccc2)cc1[N+](=O)[O-] (stereo not given) | / | i | 4 | -26 | 0 | 0.54 | /
COC(C[C@@H](O)C[C@H](O)[C@@H](C)OCc1ccccc1)OC | / | i | 2 | -30 | 0 | 0.44 | /
N#CC1=C(SCC(=O)Nc2ccccc2)NC(=O)CC1c1ccc(O)cc1 (stereo not given) | i | i | 1 | -27 | 2 | -0.49 | /
Cc1ccc(OCCCN2C(=O)C(=O)c3cccc(C)c32)cc1 | i | i | -1 | -15 | 0 | -0.43 | /
Cn1c(=O)c(NCCO)c2c3c(cccc31)C(=O)c1ccccc1-2 | i | / | 0 | -6 | 2 | -6.9* | +
CC1CC(C)(C)NC(=S)N1CC(=O)N1CCN(Cc2ccc3c(c2)OCO3)CC1 (stereo not given) | i | i | 1 | -27 | 1 | -0.23 | /
N#Cc1cc(-c2ccccc2)nc(Oc2ccc(Cl)cc2)n1 | i | i | -2 | -4 | 1 | -4.3* | +
Cc1cc(C)n(-c2nc(NCCCN(C)C)c3c4c(sc3n2)CCCC4)n1 | / | i | -14 | -4 | 4 | 0.87 | /
CN(C)c1oc(-c2ccccc2[N+](=O)[O-])nc1C#N | / | i | -18 | -22 | 0 | -5.1* | i
CCSc1nnc(-c2sc3nnc(-c4ccccc4)c(-c4ccccc4)c3c2N)o1 | ? | ? | -1 | -11 | 0 | -7.4 | i
CCSc1nnc(-c2ccncc2)o1 | i | i | -2 | -13 | 0 | 0.48 | /
COc1ccc(NC(=O)/C(Cl)=C(/Cl)S(=O)Cc2ccccc2)cn1 (stereo not given) | i | i | -14 | -14 | -4 | -5.4* | +
O=C1C(Cl)=C(N2CCCCC2)C(=O)C(Cl)=C1c1cnc(N2CCCCC2)s1 | i | i | -20 | -17 | 52 | -4.9* | +
CC1(C(=O)OCc2cc(=O)n3cc(Br)ccc3n2)CC1(Cl)Cl (stereo not given) | i | i | 2 | -14 | 1 | 0.097 | /
CSc1nnc(C)c(/C=C/Nc2ccc(C)cc2)n1 | i | i | -5 | -18 | 0 | -8.3 | +
CN(C(=O)CCl)C1CCCc2ccccc21 (stereo not given) | i | i | -13 | -10 | 0 | -7.6* | +
Cc1ncsc1C(=O)Nc1nc2c(s1)CC(C)CC2 (stereo not given) | i | i | -7 | -12 | 0 | 0.73 | /
